Common to all, as to type: cell-based, rat
In test [1] the test system is nicotine-triggered uptake of 45Ca2+ in PC12 cells. The test can be described thus: Nicotinic cholinergic signal transduction: 45Ca2+ uptake. Conditions: nicotine 60 µM, 45Ca2+ 2 µCi/ml, 5 minutes. In short, it runs like this: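 PC12 cells were plated on poly-L-lysine-coated dishes 2 days ahead and rinsed every 15 min for 1 h at 37°C in secretion buffer (150 mM NaCl, 5 mM KCl, 2 mM CaCl2, 10 mM Hepes, pH 7.4). Cells were exposed to ⁴⁵Ca²⁺ with drugs in Ca²⁺-free buffer for 5 min at room temperature. Uptake was stopped with ice-cold 1 mM LaCl3, followed by lysis and scintillation counting (cpm/well). Results are mean ± SEM.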

Test [2] has as its system nicotinic cholinergic-stimulated catecholamine release in PC12 cells. The experiment in a line: Nicotine-stimulated norepinephrine secretion from PC12 cells. Put shortly:
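PC12 cells were washed, then stimulated with nicotine (60 µM) in secretion medium in the presence of graded concentrations of the CHGB-derived test peptide. Maximal effect was taken at 10 µM peptide. Human CHGA[352–372] served as the positive control. Norepinephrine release was measured and each experiment was repeated 3 times.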

Test [3] deals with membrane depolarization-stimulated catecholamine release in PC12 cells. The experiment in a line: KCl. Conditions: KCl 55 mM, CHGB full-length or plasmin-digested, repeated 3 times. In short, it runs like this: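 Rat PC12 cells (passage 10–25) grown in high-glucose DMEM with 10% horse serum and 5% FBS at 37°C in 6% CO2. After washing, cells were stimulated with KCl (55 mM) in secretion medium, with recombinant human CHGB (3.0 µM), either full-length or pre-digested with plasmin (10 µM CHGB, 2 µM plasmin, Tris-Cl pH 8.0, 150 mM NaCl, 1 hr). Three experiments.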

What is called IC50 is the concentration that gives 50% inhibition. Turning to catestatin, the “inhibition of nicotine-stimulated uptake of 45Ca2+” value in test [1] was ~ 82%. In addition, the “efficacy (maximal effect), inhibition of nicotinic cholinergic secretion” value in test [2] (nicotine 60 µM, at 10 µM peptide) was ~ 100%. In test [2] (read-out: potency (IC50) to inhibit nicotinic cholinergic-stimulated catecholamine secretion, nicotine 60 µM, repeated 3 times), the IC50 amounted to 450 nM.

B1: CHGB: purified human recombinant mature CHGB (657 residues) with carboxy-terminal … tag, expressed in E. coli (protein, UniProt P05060 21-677, looked up)
Secretogranin-1: MPVDNRNHNEGMVTRCIIEVLSNALSKSSAPPITPECRQVLKTSRKDVKDKETTENENTKFEVRLLRDPADASEAHESSSRGEAGAPGEEDIQGPTKADTEKWAEGGGHSRERADEPQWSLYPSDSQVSEEVKTRHSEKSQREDEEEEEGENYQKGERGEDSSEEKHLEEPGETQNAFLNERKQASAIKKEELVARSETHAAGHSQEKTHSREKSSQESGEETGSQENHPQESKGQPRSQEESEEGEEDATSEVDKRRTRPRHHHGRSRPDRSSQGGSLPSEEKGHPQEESEESNVSMASLGEKRDHHSTHYRASEEEPEYGEEIKGYPGVQAPEDLEWERYRGRGSEEYRAPRPQSEESWDEEDKRNYPSLELDKMAHGYGEESEEERGLEPGKGRHHRGRGGEPRAYFMSDTREEKRFLGEGHHRVQENQMDKARRHPQGAWKELDRNYLNYGEEGAPGKWQQQGDLQDTKENREEARFQDKQYSSHHTAEKRKRLGELFNPYYDPLQWKSSHFERRDNMNDNFLEGEEENELTLNEKNFFPEYNYDWWEKKPFSEDVNWGYEKRNLARVPKLDLKRQYDRVAQLDQLLHYRKKSAEFPDFYDSEEPVSTHQEAENEKDRADQTVLTEDEKKELENLAAMDLELQKIAEKFSQRG
modifications: C-terminal tag
With B1, the “reduction of membrane depolarization-stimulated catecholamine release” value in test [3] is recorded as ~ 23%.

The values are drawn from PMC3992281 (Journal of neurochemistry, 2013).
